We go through 9 molecules from ChEMBL document CHEMBL1149206, “P1 and P3 optimization of novel bicycloproline P2 bearing tetrapeptidyl alpha-ketoamide based HCV protease inhibitors” (Bioorg Med Chem Lett, 2004).

Data set [1] is described as follows: In vivo concentration in rat liver exposure 8 hour after oral administration 50 mg/kg. Type of data set: ADME, organism-based. Set-up: dose 50 mg/kg, route oral. The note with it: read-out: C. A digest of the protocol: (§1)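 Male Sprague–Dawley rats given a single oral dose of 50 mg/kg as a suspension in a wet granulation vehicle (povidone/lactose/polysorbate). Blood was collected by orbital sinus and terminal cardiac puncture at selected times up to 8 h. Livers were perfused intracardially with saline before sampling. Plasma and liver drug concentrations were measured by LC/MS/MS.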

Data set [2] deals with Prothrombin (Homo sapiens) (UniProt P00734). The experiment in a line: Inhibitory activity against thrombin at 100 uM concentration; Not significant.
For data set [3], the system named is Rattus norvegicus. The experiment in a line: In vivo area under curve in rat plasma exposure after oral administration 50 mg/kg. Type of data set: ADME, organism-based. Also on record: dose 50 mg/kg, route oral. The essentials: as §1
The target in another data set is Chymotrypsinogen A (Bos taurus, UniProt P00766). The experiment in a line: Inhibitory activity against Chymotrypsin. The essentials:
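One of a panel of 10 human serine and cysteine proteases (elastase, chymotrypsin, trypsin, kallikrein, plasmin, thrombin, Factor Xa, cathepsins B, G and L).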

Data set [4] deals with Rattus norvegicus. As to the kind of experiment: In vivo concentration in rat liver exposure 0-8 hour after oral administration 50 mg/kg. Type of data set: ADME, organism-based. Set-up: dose 50 mg/kg, route oral. The essentials: as §1
Data set [5] concerns the target Kallikrein-1 (Homo sapiens) (UniProt P06870). As to the kind of experiment: Inhibitory activity against kallikrein at 100 uM concentration; Not significant.
Data set [6] can be described thus: In vivo concentration in rat plasma exposure at 8 hour after oral administration 50 mg/kg. It is filed as ADME, organism-based. Also on record: dose 50 mg/kg, route oral. The following applies: read-out: C. The essentials: as §1
In data set [7] the target is Serine protease 1 (Homo sapiens) (UniProt P07477). The experiment in a line: Inhibitory activity against trypsin at 100 uM concentration; Not significant.
Data set [8] can be described thus: Ratio of cytotoxicity (CC50) to that of replicon (IC50) was determined. The essentials:
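Selectivity index: the IC50 from the XTT cytotoxicity assay in Huh-7 cells divided by the IC50 from a modified HCV subgenomic replicon assay.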
(Replicon systems follow genome replication, usually without infectious particles.)

Data set [9] in a line: Ratio of the concentration of liver to that of IC50 replication was determined. It is filed as ADME.
Data set [10] concerns Rattus norvegicus. The experiment in a line: In vivo concentration in rat liver exposure 8 hour after oral administration 50 mg/kg; Below detection limit. Type of data set: ADME, organism-based. Also on record: dose 50 mg/kg, route oral. The essentials:
as §1

The subject of a further data set is Huh-7 (Homo sapiens). As to the kind of experiment: Cytotoxic activity in liver Huh-7 cells.
A short description of data set [11]: Inhibitory activity against plasmin at 100 uM concentration; Not significant.

The source made the active and inactive calls. No cut-off for these calls is given here. A value given as a limit tells only on which side of the number the result lay.

Serine protease 1 (Homo sapiens), sequence (P07477 whole entry): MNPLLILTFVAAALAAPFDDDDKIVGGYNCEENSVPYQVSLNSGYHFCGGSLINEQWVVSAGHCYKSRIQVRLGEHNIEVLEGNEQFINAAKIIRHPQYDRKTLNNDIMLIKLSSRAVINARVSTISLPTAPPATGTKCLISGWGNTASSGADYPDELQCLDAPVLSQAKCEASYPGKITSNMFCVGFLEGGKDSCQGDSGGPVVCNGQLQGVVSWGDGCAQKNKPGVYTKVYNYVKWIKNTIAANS
Kallikrein-1 (Homo sapiens), sequence (P06870 25-262 limits assumed): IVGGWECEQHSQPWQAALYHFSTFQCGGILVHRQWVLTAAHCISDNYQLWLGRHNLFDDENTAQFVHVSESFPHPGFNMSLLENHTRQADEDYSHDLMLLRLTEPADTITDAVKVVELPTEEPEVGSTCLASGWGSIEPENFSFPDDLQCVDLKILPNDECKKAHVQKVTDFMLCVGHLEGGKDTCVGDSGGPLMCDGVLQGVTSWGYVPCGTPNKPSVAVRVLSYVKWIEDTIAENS

Turning to `CCC[C@H](NC(=O)[C@@H]1[C@H]2CCC[C@H]2CN1C(=O)[C@@H](NC(=O)[C@@H](NC(=O)c1cnccn1)C(C)C)C(C)(C)C)C(=O)C(=O)NC1CC1`, the values for the concentration at 8 h in [1] and in data set [6] were 3.67 µM and 520 ng/mL, respectively. Moreover, the inhibition result in data set [2], in data set [5] and in data set [7] was “inactive” each time. For the same molecule, the AUC (in general, the area under the concentration-time curve, a measure of exposure) in the data set with Rattus norvegicus [3] amounted to 25800 ng·h/mL. On Chymotrypsinogen A, the IC50 (in general, the point on the concentration scale where inhibition reaches its midpoint) is > 100 µM. For the same molecule, the Caverage in the data set with Rattus norvegicus [4] stood at 16 µM.

Turning to `CC(C)[C@H](NC(=O)c1cnccn1)C(=O)N[C@H](C(=O)N1C[C@@H]2CCC[C@@H]2[C@H]1C(=O)NC(CC(F)F)C(=O)C(=O)NC1CC1)C(C)C` (stereo partly drawn), the Ratio in [8] was > 26; in data set [9], “<= 0.23”. This molecule registered an AUC with Rattus norvegicus [3] of 145 ng·h/mL. The C entry in the data set on Rattus norvegicus [10] is “Below detection limit”. Moreover, the CC50 (as a rule, the concentration giving 50% cytotoxicity) in the data set on Huh-7 (Homo sapiens) is > 100 µM. The Caverage result in the data set on Rattus norvegicus [4] is “</- 0.88 uM”. The concentration at 8 h in data set [6] worked out at 20 ng/mL.

Consider `CCCC(NC(=O)[C@@H]1[C@H]2CCC[C@H]2CN1C(=O)[C@@H](NC(=O)[C@@H](NC(=O)c1cnccn1)C(C)C)C(C)C)C(=O)C(=O)NC1CC1` (stereo partly drawn), for which the inhibition result in data set [2], in data set [5] and in data set [7] was “inactive” throughout. The molecule also registered an AUC in the data set with Rattus norvegicus [3] of 2860 ng·h/mL. The molecule also had a Caverage with Rattus norvegicus [4] of 6.29 µM.

Turning to `CC(C)[C@H](NC(=O)c1cnccn1)C(=O)N[C@H](C(=O)N1C[C@@H]2CCC[C@@H]2[C@H]1C(=O)N[C@@H](CC(F)F)C(=O)C(=O)N[C@@H](C)c1ccccc1)C(C)C`, the Ratio in [8] is > 110. In addition, the CC50 with Huh-7 (Homo sapiens) is > 100 µM.

Take `CC(C)[C@H](NC(=O)c1cnccn1)C(=O)N[C@H](C(=O)N1C[C@@H]2CCC[C@@H]2[C@H]1C(=O)N[C@@H](CC(F)F)C(=O)C(=O)N[C@@H](C)c1ccccc1)C(C)(C)C`: the Ratio in [8] is > 159. Moreover, in the data set on Huh-7 (Homo sapiens), the CC50 is > 100 µM.

For the molecule `CCC[C@H](NC(=O)[C@@H]1[C@H]2CCC[C@H]2CN1C(=O)[C@@H](NC(=O)[C@@H](NC(=O)c1cnccn1)C(C)C)C(C)(C)C)C(=O)C(=O)N[C@@H](C)c1ccccc1`, the inhibition result in data set [2], in [5] and in [7] was “inactive” each time.

Regarding `CCC(C)NC(=O)C(=O)[C@H](CC(F)F)NC(=O)[C@@H]1[C@H]2CCC[C@H]2CN1C(=O)[C@@H](NC(=O)[C@@H](NC(=O)c1cnccn1)C(C)C)C(C)(C)C` (stereo partly drawn), in [8], the Ratio is > 38. Moreover, in the data set on Huh-7 (Homo sapiens), the CC50 was > 100 µM.

As for `CC(C)[C@H](NC(=O)c1cnccn1)C(=O)N[C@H](C(=O)N1C[C@@H]2CCC[C@@H]2[C@H]1C(=O)N[C@@H](CC(F)F)C(=O)C(=O)NC1CC1)C(C)(C)C`, the concentration at 8 h is 0.67 µM in [1] and 40 ng/mL in data set [6]. The inhibition result in data set [2], in data set [5] and in data set [7] was “inactive” in each case. The molecule further had an AUC in the data set with Rattus norvegicus [3] of 1880 ng·h/mL. The molecule further showed a Caverage in the data set on Rattus norvegicus [4] of 3.64 µM.

`CCC[C@H](NC(=O)[C@@H]1[C@H]2CCC[C@H]2CN1C(=O)[C@@H](NC(=O)[C@@H](NC(=O)c1cnccn1)C(C)C)C(C)(C)C)C(=O)C(=O)NC(C)CC` (stereo partly drawn): the Ratio is > 29 in data set [8] and 4 in data set [9]. Besides, the inhibition entry in [11], in data set [2], in [5] and in [7] was “inactive” in each case. Also, the concentration at 8 h is 8.68 µM in data set [1] and 920 ng/mL in [6]. The AUC in the data set with Rattus norvegicus [3] amounted to 22300 ng·h/mL. Moreover, the IC50 at Chymotrypsinogen A was > 100 µM. The CC50 in the data set with Huh-7 (Homo sapiens) was > 100 µM. Besides, in the data set on Rattus norvegicus [4], the Caverage was 14 µM.
